# ChEMBL document CHEMBL3352369, “Design, synthesis and biological evaluation of novel 1-hydroxyl-3-aminoalkoxy xanthone derivatives as potent anticancer agents” (Eur J Med Chem, 2014)
# Active and inactive are the calls of the source. No cut-off for these calls is given here.
# What was measured:
# Type in all cases: functional, cell-based
# [1] = tested on: CNE; assay: Antiproliferative activity against human CNE cells assessed as inhibition of cell viability after 48 hrs by MTT assay
# Outline: (§1)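 A549, BEL-7402 and CNE lines from SIBS (Shanghai), grown as monolayer in RPMI 1640 with 10% FBS. 5000 cells/well in 96-well plates, graded concentrations for 48 h. MTT incubation 4 h at 37 C, DMSO solubilisation, A490 read. IC50 derived from survival relative to untreated control; 5-fluorouracil reference.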
# [2] = Antiproliferative activity against human Bel7402 cells assessed as inhibition of cell viability after 48 hrs by MTT assay; settings: Bel-7402, 48 h; outline: as §1
# [3] = tested on: MGC-803; assay: Antiproliferative activity against human MGC803 cells assessed as inhibition of cell viability after 48 hrs by MTT assay; settings: MGC-803, 48 h
# Outline: (§2)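 MGC-803 cells from SIBS (Shanghai), monolayer in RPMI 1640 with 10% FBS. 5000 cells/well in 96-well plates, exposed to compound for 24, 48 or 72 h. MTT added for a further 4 h at 37 C, formazan dissolved in DMSO, absorbance read at 490 nm. Survival rate = sample/control absorbance × 100%. n = 5, three independent experiments, two-tailed t-test.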
# [4] = tested on: A549; assay: Antiproliferative activity against human A549 cells assessed as inhibition of cell viability after 48 hrs by MTT assay; settings: A549, 48 h; outline: as §1
# [5] = tested on: MGC-803; assay: Anticancer activity against human MGC803 cells assessed as colony formation after 24 hrs
# Outline: (§3)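 Clonogenic assay: MGC-803 seeded at 200 cells/well in 6-well plates and treated for 24 h. Then kept 10 d at 37 C in humidified CO2. Colonies of >50 cells counted; survival expressed as percent of untreated control (100%). n = 3, three independent experiments.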
# [6] = tested on: MGC-803; assay: Anticancer activity against human MGC803 cells assessed as colony formation at > 1 uM after 24 hrs; outline: as §3
# [7] = tested on: MGC-803; assay: Induction of apoptosis in human MGC803 cells assessed as nuclear condensation after 24 hrs
# [8] = tested on: MGC-803; assay: Induction of apoptosis in human MGC803 cells assessed as koss of Ca2+ homeostasis after 24 hrs by fluorescence microscopy
# [9] = tested on: MGC-803; assay: Induction of apoptosis in human MGC803 cells assessed as change in mitochondrial membrane potential by Rhodamine 123 assay
# Outline: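 Mitochondrial membrane potential measured with the cationic dye rhodamine 123 in treated MGC-803 cells at 10, 50 and 100 μM. Cellular fluorescence intensity normalised to baseline values of untreated control as a semiquantitative index.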
# [10] = tested on: MGC-803; assay: Anticancer activity against human MGC803 cells assessed as inhibition of cell viability after 24 to 72 hrs by MTT assay; outline: as §2
# [11] = tested on: MGC-803; assay: Anticancer activity against human MGC803 cells assessed as inhibition of cell viability at 0.01 to 100 uM by MTT assay; settings: TDE = time-dependent effect; outline: as §2
# [12] = tested on: MGC-803; assay: Antiproliferative activity against human MGC803 cells assessed as inhibition of cell viability after 24 hrs by MTT assay; settings: MGC-803, 24 h; outline: as §2
# [13] = tested on: MGC-803; assay: Antiproliferative activity against human MGC803 cells assessed as inhibition of cell viability after 72 hrs by MTT assay; settings: MGC-803, 72 h; outline: as §2
# [14] = tested on: MGC-803; assay: Anticancer activity against human MGC803 cells assessed as cell shrinkage and deformation at 100 uM after 72 hrs by inverted phase contrast microscopy assay
Structure (SMILES),IC50 [1] [µM],IC50 [2] [µM],IC50 [3] [µM],IC50 [4] [µM],other results
O=c1[nH]cc(F)c(=O)[nH]1 [FLUOROURACIL],15.1,19.8,7.76,7.62,
O=c1c2ccccc2oc2cc(OCCCCCCN3CCCC3)cc(O)c12,1.24,17.9,5.32,8.94,
C[N+]1(CCCOc2cc(O)c3c(=O)c4ccccc4oc3c2)CCCC1,> 100,> 100,9.66,> 100,
C[N+]1(CCCCOc2cc(O)c3c(=O)c4ccccc4oc3c2)CCOCC1,92.9,> 100,17.6,> 100,
O=c1c2ccccc2oc2cc(OCCCCCN3CCCC3)cc(O)c12,12.1,18.2,3.81,5.99,
O=c1c2ccccc2oc2cc(OCCCCN3CCCCC3)cc(O)c12,16.2,54.4,28.2,88.4,
C[N+]1(CCCCOc2cc(O)c3c(=O)c4ccccc4oc3c2)CCCC1,> 100,> 100,8.04,19.5,
O=c1c2ccccc2oc2cc(OCCN3CCCC3)cc(O)c12,11.3,14.6,5.63,12.8,
C[N+]1(CCCCOc2cc(O)c3c(=O)c4ccccc4oc3c2)CCCCC1,26.5,> 100,5.13,19.2,
CCN(CC)CCCCOc1cc(O)c2c(=O)c3ccccc3oc2c1,3.63,20.1,3.57,7.57,inhibition [5]: Dose-dependent effect; inhibition [6]: Active; inhibition [7]: Dose-dependent effect; Activity [8]: Dose-dependent effect; Activity [9]: Dose-dependent effect; inhibition [10]: Dose-dependent effect; inhibition [11]: tde; IC50 [12]: 11.9 µM; IC50 [13]: 1.82 µM; inhibition [14]: Active
O=c1c2ccccc2oc2cc(OCCCCCCBr)cc(O)c12,> 100,> 100,> 100,> 100,
C[N+](C)(C)CCCCOc1cc(O)c2c(=O)c3ccccc3oc2c1,38.5,> 100,38.1,83.9,
O=c1c2ccccc2oc2cc(OCCCCN3CCOCC3)cc(O)c12,> 100,> 100,> 100,> 100,
O=c1c2ccccc2oc2cc(OCCCCN3CCCC3)cc(O)c12,5.97,20.8,4.5,18.5,
CN(C)CCCCOc1cc(O)c2c(=O)c3ccccc3oc2c1,3.81,20.3,5.99,8.83,
C[N+]1(CCCCCCOc2cc(O)c3c(=O)c4ccccc4oc3c2)CCCC1,4.82,23.9,14.8,9.95,
O=c1c2ccccc2oc2cc(OCCBr)cc(O)c12,> 100,> 100,21.5,> 100,
O=c1c2ccccc2oc2cc(OCCCN3CCCC3)cc(O)c12,6.25,13,6.66,11.6,
O=c1c2ccccc2oc2cc(OCCCCBr)cc(O)c12,85.6,67.9,22.7,> 100,
CC[N+](C)(CC)CCCCOc1cc(O)c2c(=O)c3ccccc3oc2c1,> 100,> 100,4.61,13,
C[N+]1(CCCCCOc2cc(O)c3c(=O)c4ccccc4oc3c2)CCCC1,3.88,> 100,12.7,10.7,
O=c1c2ccccc2oc2cc(OCCCBr)cc(O)c12,> 100,> 100,28.9,> 100,
O=c1c2ccccc2oc2cc(OCCCCCBr)cc(O)c12,> 100,77.2,24.4,> 100,
C[N+]1(CCOc2cc(O)c3c(=O)c4ccccc4oc3c2)CCCC1,65.9,> 100,83.3,> 100,
